Data from ChEMBL document CHEMBL3526133, “Identifying a selective substrate and inhibitor pair for the evaluation of CYP2J2 activity” (Drug Metab Dispos, 2012).
pIC50: −log10 of the molar value. Where a name gives a salt, the structure may show the parent alone.

Key:
CYP2J2 [1] = target: T1, CYP2J2 (Homo sapiens, UniProt P51589); experiment: in vitro
T1 sequence (P51589 whole entry): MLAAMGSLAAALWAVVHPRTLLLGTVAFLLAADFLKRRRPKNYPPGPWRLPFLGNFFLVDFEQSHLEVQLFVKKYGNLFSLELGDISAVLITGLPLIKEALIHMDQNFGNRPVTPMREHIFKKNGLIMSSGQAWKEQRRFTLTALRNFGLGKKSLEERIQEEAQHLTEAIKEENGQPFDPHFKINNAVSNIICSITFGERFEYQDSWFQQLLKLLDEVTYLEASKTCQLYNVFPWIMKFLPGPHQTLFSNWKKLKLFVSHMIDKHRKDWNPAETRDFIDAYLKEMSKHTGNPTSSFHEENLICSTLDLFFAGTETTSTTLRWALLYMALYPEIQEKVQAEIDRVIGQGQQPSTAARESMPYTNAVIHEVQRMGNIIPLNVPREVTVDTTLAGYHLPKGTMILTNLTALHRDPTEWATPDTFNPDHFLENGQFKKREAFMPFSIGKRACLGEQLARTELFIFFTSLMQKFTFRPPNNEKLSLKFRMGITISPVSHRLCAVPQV

CYP2J2 [2] = target: T1, CYP2J2; experiment: in vitro; remark: listed apart in the source
Cytochrome P450 2J2 [3] = target: T2, Cytochrome P450 2J2 (Homo sapiens, UniProt P51589); experiment: Drug metabolism in human liver microsomes assessed as CYP2J2-mediated compound formation treated with amiodarone at 1 uM after 5 to 45 mins by LC-MS/MS analysis; format: ADME
T2 sequence (P51589 whole entry): T1 sequence (P51589 whole entry)

Cytochrome P450 2J2 [4] = target: T2, Cytochrome P450 2J2; experiment: Drug metabolism assessed as recombinant CYP2J2 (unknown origin)-mediated compound formation treated with amiodarone at 1 uM after 5 to 45 mins by LC-MS/MS analysis; format: ADME; settings: recombinant enzyme
Method in brief: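 Preincubated, then started with NADPH-regenerating system (1 mM NADPH final). Aliquots taken at 0, 5, 10, 20, 30, 45 min and quenched in acetonitrile with internal standard. No-NADPH controls included. Products measured by LC-MS/MS.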

[5] = Retention time in potassium phosphate buffer treated with amiodarone hydrochloride at 30 uM by HPLC analysis; format: physicochemical
Cytochrome P450 1A2 = target: T3, Cytochrome P450 1A2 (Homo sapiens, UniProt P05177)
T3 sequence (P05177 whole entry): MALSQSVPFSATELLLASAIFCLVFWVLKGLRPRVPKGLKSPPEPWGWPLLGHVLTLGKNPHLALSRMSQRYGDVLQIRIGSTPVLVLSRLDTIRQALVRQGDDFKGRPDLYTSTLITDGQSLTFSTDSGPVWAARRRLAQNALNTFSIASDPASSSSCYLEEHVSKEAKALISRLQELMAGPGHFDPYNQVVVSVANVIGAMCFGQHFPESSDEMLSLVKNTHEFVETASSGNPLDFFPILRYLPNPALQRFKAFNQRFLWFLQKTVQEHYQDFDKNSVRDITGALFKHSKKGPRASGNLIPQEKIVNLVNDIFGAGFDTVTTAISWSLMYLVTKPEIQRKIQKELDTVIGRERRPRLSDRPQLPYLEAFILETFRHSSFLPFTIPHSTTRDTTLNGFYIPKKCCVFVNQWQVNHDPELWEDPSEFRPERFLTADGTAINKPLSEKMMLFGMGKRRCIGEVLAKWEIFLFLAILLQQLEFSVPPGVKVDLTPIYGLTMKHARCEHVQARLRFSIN

Cytochrome P450 2C8 = target: T4, Cytochrome P450 2C8 (Homo sapiens, UniProt P10632)
T4 sequence (P10632 whole entry): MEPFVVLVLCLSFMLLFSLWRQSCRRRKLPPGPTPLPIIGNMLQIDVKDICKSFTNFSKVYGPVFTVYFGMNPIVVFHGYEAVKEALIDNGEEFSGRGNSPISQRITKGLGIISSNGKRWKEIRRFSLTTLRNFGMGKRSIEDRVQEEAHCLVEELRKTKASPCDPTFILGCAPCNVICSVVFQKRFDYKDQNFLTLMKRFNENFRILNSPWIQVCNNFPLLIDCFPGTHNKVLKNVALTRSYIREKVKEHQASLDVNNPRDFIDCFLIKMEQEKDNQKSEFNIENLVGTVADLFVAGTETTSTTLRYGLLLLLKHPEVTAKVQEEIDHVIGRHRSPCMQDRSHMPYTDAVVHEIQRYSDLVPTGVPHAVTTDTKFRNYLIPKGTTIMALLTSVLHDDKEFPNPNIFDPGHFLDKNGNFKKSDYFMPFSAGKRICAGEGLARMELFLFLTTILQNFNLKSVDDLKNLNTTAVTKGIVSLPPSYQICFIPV

Cytochrome P450 2D6 = Cytochrome P450 2D6 (Homo sapiens, UniProt P10635)
Cytochrome P450 2D6, sequence (P10635 whole entry): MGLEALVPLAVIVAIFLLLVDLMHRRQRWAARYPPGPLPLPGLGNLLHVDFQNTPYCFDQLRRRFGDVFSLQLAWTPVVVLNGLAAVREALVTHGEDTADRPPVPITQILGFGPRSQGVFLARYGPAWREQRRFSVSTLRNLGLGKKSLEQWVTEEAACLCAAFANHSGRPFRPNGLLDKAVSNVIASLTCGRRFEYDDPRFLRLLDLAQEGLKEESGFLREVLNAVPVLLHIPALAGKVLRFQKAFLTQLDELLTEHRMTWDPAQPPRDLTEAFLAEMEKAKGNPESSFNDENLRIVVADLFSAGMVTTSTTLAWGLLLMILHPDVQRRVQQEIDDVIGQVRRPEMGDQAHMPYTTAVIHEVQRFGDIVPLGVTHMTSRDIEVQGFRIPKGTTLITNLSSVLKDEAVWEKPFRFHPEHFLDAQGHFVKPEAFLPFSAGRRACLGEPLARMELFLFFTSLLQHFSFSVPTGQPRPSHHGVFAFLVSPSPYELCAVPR

Cytochrome P450 2C9 = Cytochrome P450 2C9 (Homo sapiens, UniProt P11712)
Cytochrome P450 2C9, sequence (P11712 whole entry): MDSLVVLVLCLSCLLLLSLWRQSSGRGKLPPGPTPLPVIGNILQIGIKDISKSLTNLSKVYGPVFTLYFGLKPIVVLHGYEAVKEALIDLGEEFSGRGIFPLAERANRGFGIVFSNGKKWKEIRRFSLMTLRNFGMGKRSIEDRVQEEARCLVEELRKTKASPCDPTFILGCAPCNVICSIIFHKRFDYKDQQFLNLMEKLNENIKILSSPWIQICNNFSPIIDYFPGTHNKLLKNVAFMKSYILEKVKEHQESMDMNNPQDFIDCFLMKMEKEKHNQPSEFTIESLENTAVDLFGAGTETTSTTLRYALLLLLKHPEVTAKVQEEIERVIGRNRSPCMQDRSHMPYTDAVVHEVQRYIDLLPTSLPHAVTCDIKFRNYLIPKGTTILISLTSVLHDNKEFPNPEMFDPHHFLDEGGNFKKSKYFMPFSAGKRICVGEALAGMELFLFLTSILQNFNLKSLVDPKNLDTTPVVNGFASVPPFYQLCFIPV

Cytochrome P450 2C19 = Cytochrome P450 2C19 (Homo sapiens, UniProt P33261)
Cytochrome P450 2C19, sequence (P33261 whole entry): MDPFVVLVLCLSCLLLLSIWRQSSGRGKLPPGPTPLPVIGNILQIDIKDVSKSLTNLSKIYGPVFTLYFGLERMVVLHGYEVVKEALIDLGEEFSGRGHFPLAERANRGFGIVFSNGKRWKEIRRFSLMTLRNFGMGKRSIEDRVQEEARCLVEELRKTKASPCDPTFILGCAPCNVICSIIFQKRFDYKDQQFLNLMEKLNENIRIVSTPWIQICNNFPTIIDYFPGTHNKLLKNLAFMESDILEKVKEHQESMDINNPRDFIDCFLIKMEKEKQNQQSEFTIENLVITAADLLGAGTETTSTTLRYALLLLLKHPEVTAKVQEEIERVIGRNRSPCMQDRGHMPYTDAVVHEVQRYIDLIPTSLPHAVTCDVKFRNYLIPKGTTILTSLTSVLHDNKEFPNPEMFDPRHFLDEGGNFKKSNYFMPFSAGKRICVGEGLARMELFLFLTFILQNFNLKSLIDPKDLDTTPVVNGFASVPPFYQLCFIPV

[6] = recombinant CYP2J2, probe terfenadine (hydroxylation)
[7] = recombinant CYP2J2, probe astemizole (O-demethylation)

SMILES	activity at 5 min, 30 µM (CYP2J2 [1]; [6]) [%]	activity at 5 min, 30 µM (CYP2J2 [2]; [7]) [%]	pIC50 (Cytochrome P450 2C8)	other results
CCOC(=O)[C@H](CCc1ccccc1)N[C@@H](C)C(=O)N1Cc2ccccc2C[C@H]1C(=O)O	51.4	64.1	–	–
CCN(CC)CCOc1c(I)cc(C(=O)c2c(CCCCO)oc3ccccc23)cc1I	–	–	–	Drug metabolism (Cytochrome P450 2J2 [3]): metabolite_detected; Drug metabolism (Cytochrome P450 2J2 [4]): metabolite_detected; Retention_time [5]: 12.7 min
COc1ccc(CCN(C)CCCC(C#N)(c2ccc(OC)c(OC)c2)C(C)C)cc1OC (stereo not drawn)	1.3	69.1	–	pIC50 (Cytochrome P450 1A2): < 4.52
O[C@@H](c1cc(C(F)(F)F)nc2c(C(F)(F)F)cccc12)[C@H]1CCCCN1 (relative stereo) [(S,R)-MEFLOQUINE]	22.4	44.6	< 4.52	–
CCCSc1ccc2nc(NC(=O)OC)[nH]c2c1 [ALBENDAZOLE]	–	–	< 4.52	pIC50 (Cytochrome P450 2D6): < 4.52; pIC50 (Cytochrome P450 1A2): < 4.52; pIC50 (Cytochrome P450 2C9): < 4.52; pIC50 (Cytochrome P450 2C19): < 4.52
CCN(CC)Cc1cc(Nc2ccnc3cc(Cl)ccc23)ccc1O [AMODIAQUINE]	22.5	7.7	–	–
CC(C)COCC(CN(Cc1ccccc1)c1ccccc1)N1CCCC1 (stereo not drawn) [BEPRIDIL]	–	–	< 4.52	pIC50 (Cytochrome P450 2D6): < 4.52; pIC50 (Cytochrome P450 1A2): < 4.52
CCCC1O[C@@H]2C[C@H]3[C@@H]4CCC5=CC(=O)C=C[C@]5(C)[C@H]4[C@@H](O)C[C@]3(C)[C@]2(C(=O)CO)O1 (stereo partly drawn) [BUDESONIDE]	50.8	–	–	–
CCN(CC)CCOc1ccc(C(=C(Cl)c2ccccc2)c2ccccc2)cc1 [CLOMIPHENE]	44.2	109	–	–
Clc1ccccc1C(c1ccccc1)(c1ccccc1)n1ccnc1 [CLOTRIMAZOLE]	14.1	5.6	–	pIC50 (Cytochrome P450 2D6): 6.05; pIC50 (Cytochrome P450 2C9): 6.87; pIC50 (Cytochrome P450 2C19): 5.13
CN(C)CCC=C1c2ccccc2C=Cc2ccccc21 [CYCLOBENZAPRINE]	–	–	–	activity at 5 min, 30 µM (CYP2J2 [1]; recombinant enzyme): 48.9%; activity at 5 min, 30 µM (CYP2J2 [2]; recombinant enzyme): 65.9%
C#C[C@]1(O)CC[C@H]2[C@@H]3CCC4=Cc5oncc5C[C@]4(C)[C@H]3CC[C@@]21C [DANAZOL]	1.6	8	5.71	pIC50 (Cytochrome P450 1A2): < 4.52
O=c1[nH]c2ccccc2n1CCCN1CCC(n2c(=O)[nH]c3cc(Cl)ccc32)CC1 [DOMPERIDONE]	43.5	50.5	–	–
CNCCC(Oc1ccc(C(F)(F)F)cc1)c1ccccc1 (stereo not drawn) [FLUOXETINE]	–	–	–	activity at 5 min, 30 µM (CYP2J2 [1]; recombinant enzyme): 44.3%; activity at 5 min, 30 µM (CYP2J2 [2]; recombinant enzyme): 87%
COCCCC/C(=N\OCCN)c1ccc(C(F)(F)F)cc1 [FLUVOXAMINE]	48.7	54.4	–	–
O=C(CCCN1CCC(O)(c2ccc(Cl)cc2)CC1)c1ccc(F)cc1 [HALOPERIDOL]	15.6	14.7	–	–

SMILES	activity at 5 min, 30 µM (CYP2J2 [1]; [6]) [%]	activity at 5 min, 30 µM (CYP2J2 [2]; [7]) [%]	pIC50 (Cytochrome P450 2C8)	other results
COC(=O)C1=C(C)NC(C)=C(C(=O)OC(C)C)C1c1cccc2nonc12 (stereo not drawn) [ISRADIPINE]	23.7	13.6	–	pIC50 (Cytochrome P450 1A2): 4.55
CC(=O)N1CCN(c2ccc(OCC3COC(Cn4ccnc4)(c4ccc(Cl)cc4Cl)O3)cc2)CC1 (stereo not drawn) [KETOCONAZOLE]	5.8	5.4	–	–
Cc1c(OCC(F)(F)F)ccnc1C[S+]([O-])c1nc2ccccc2[nH]1 (stereo not drawn) [LANSOPRAZOLE]	0.7	71.1	5.24	pIC50 (Cytochrome P450 2D6): 5.54; pIC50 (Cytochrome P450 1A2): 5.19; pIC50 (Cytochrome P450 2C9): 4.72; pIC50 (Cytochrome P450 2C19): 4.87
CCOC(=O)N1CCC(=C2c3ccc(Cl)cc3CCc3cccnc32)CC1 [LORATADINE]	–	–	5.53	activity at 5 min, 30 µM (CYP2J2 [1]; recombinant enzyme): 11.4%; activity at 5 min, 30 µM (CYP2J2 [2]; recombinant enzyme): 4%
CC[C@H](C)C(=O)O[C@H]1C[C@@H](C)C=C2C=C[C@H](C)[C@H](CC[C@@H]3C[C@@H](O)CC(=O)O3)[C@H]21 [LOVASTATIN]	37.7	13.6	–	–
CCC(=O)C(CC(C)N(C)C)(c1ccccc1)c1ccccc1 (stereo not drawn) [METHADONE]	43	123	–	–
Clc1ccc(COC(Cn2ccnc2)c2ccc(Cl)cc2Cl)c(Cl)c1 (stereo not drawn) [MICONAZOLE]	3.4	10.1	–	–
COC(=O)C1=C(C)NC(C)=C(C(=O)OCCN(C)Cc2ccccc2)C1c1cccc([N+](=O)[O-])c1 (stereo not drawn) [NICARDIPINE]	–	–	–	activity at 5 min, 30 µM (CYP2J2 [1]; recombinant enzyme): 8.9%; activity at 5 min, 30 µM (CYP2J2 [2]; recombinant enzyme): 5.8%
CNCCC=C1c2ccccc2CCc2ccccc21 [NORTRIPTYLINE]	–	–	–	activity at 5 min, 30 µM (CYP2J2 [1]; recombinant enzyme): 45.3%; activity at 5 min, 30 µM (CYP2J2 [2]; recombinant enzyme): 70.1%
COc1ccc2[nH]c([S+]([O-])Cc3ncc(C)c(OC)c3C)nc2c1 (stereo not drawn) [OMEPRAZOLE]	46.1	70.5	–	–
Cc1ccccc1C(OCCN(C)C)c1ccccc1 (stereo not drawn) [ORPHENADRINE]	1.2	102	< 4.52	pIC50 (Cytochrome P450 1A2): < 4.52; pIC50 (Cytochrome P450 2C9): < 4.52; pIC50 (Cytochrome P450 2C19): 4.62
Fc1ccc([C@@H]2CCNC[C@H]2COc2ccc3c(c2)OCO3)cc1 [PAROXETINE HYDROCHLORIDE]	31.6	39	< 4.52	pIC50 (Cytochrome P450 1A2): 5.27; pIC50 (Cytochrome P450 2C9): < 4.52
O=c1[nH]c2ccccc2n1C1CCN(CCCC(c2ccc(F)cc2)c2ccc(F)cc2)CC1 [PIMOZIDE]	27.3	6.6	< 4.52	pIC50 (Cytochrome P450 1A2): < 4.52
O=c1c(O)c(-c2ccc(O)c(O)c2)oc2cc(O)cc(O)c12 [QUERCETIN]	29.8	44.7	–	pIC50 (Cytochrome P450 2D6): 4.73
CC/C(=C(\c1ccccc1)c1ccc(OCCN(C)C)cc1)c1ccccc1 [TAMOXIFEN]	11.5	9.1	4.84	–
CSc1ccc2c(c1)N(CCC1CCCCN1C)c1ccccc1S2 (stereo not drawn) [THIORIDAZINE]	51.7	12.9	–	–
